Hits are enriched below; roughly 2.5% of the tested compounds scored in any of these assays.
MC4R barr agon – agonists of human melanocortin 4 receptor (MC4R) beta-arrestin | U2OS MC4R beta-arrestin complementation, luminescence; percent of melanotan II response, DMSO zero | activation, % at 8.9 µM | 360,000 compounds, 0.98% hits | AID 540308;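 active means activation above a per-plate cutoff, the mean activation of sample wells on that plate plus 3 SD, cut at about 8% in these data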
Target sequence (P32245 whole entry, looked up): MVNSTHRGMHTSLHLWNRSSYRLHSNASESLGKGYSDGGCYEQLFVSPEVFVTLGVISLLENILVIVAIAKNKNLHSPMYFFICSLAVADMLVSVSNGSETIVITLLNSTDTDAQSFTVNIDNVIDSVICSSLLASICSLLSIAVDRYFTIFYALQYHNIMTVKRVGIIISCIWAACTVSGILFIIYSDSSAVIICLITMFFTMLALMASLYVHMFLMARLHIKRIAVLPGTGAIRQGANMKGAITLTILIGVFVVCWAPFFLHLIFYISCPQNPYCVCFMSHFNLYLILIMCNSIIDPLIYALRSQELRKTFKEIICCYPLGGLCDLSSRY
NLRP3 yeast inh – inhibitors of NALP3 inflammasome in yeast | 330,000 compounds, 0.39% hits | inhibition, % at 10 µM | Yeast reconstituted NLRP3/ASC/caspase-1, beta-gal luminescence, 24 h;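 active means inhibition of 50% or more; inactive means inhibition below 50%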;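 further: plate controls were induced DMSO wells for no effect and uninduced yeast grown without galactose for full effect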
Tb MetRS inh – blocks T. brucei methionyl-tRNA synthetase activity. AID 624268. inhibition, % at 11.9 µM. purified T. brucei MetRS, ATP depletion, Kinase-Glo luminescence. 360,000 compounds, 0.4% hits;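 active means inhibition above a per-plate cutoff of the control wells' mean inhibition plus 3 SD, cut at about 5.5% in these data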;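 further: 0% = DMSO wells median and 100% = median of wells with control inhibitor compound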
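System: purified T. brucei MetRS enzyme / Detection: Kinase-Glo luciferase luminescence reporting remaining unconsumed ATP / Medium: HEPES buffer with MgCl2, KCl, DTT, spermine, BSA, pyrophosphatase / Replication: singlicate, one well per compound / Evaluation: percent inhibition relative to median high and low control wells / Schedule: 2 h aminoacylation at 25 °C after 15 min preincubation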
NALP1 inh – NALP1 inhibition. inhibition, % at 10 µM. 280,000 compounds, 0.61% hits. S. cerevisiae NALP1/ASC/caspase-1 growth, X-gal OD620, 72 h; in the data active means inhibition mostly above about 24%, no sharp cut-off; inactive means mostly below about 32%
MC4R antagonist – antagonists of human melanocortin 4 receptor (MC4R). inhibition, % at 6.5 µM. MC4R-expressing cells, MTII-stimulated cAMP, LANCE TR-FRET. AID 540295. P32245. 360,000 compounds, 0.48% hits;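 active means inhibition above its plate's cutoff, the mean of tested wells on that plate plus 3 SD, cut at about 29% in these data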;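 further: 0% = Melanotan II alone and 100% = Melanotan II plus saturating MCL0020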
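Test system: U2OS cells stably expressing human melanocortin 4 receptor (MC4R); also added: Melanotan II challenge; compound: 6.5 µM single dose; timing: 30-min compound preincubation, 1-h Melanotan II challenge, 1-h detection, room temperature; signal: Eu-cAMP/anti-cAMP TR-FRET, emission 671 nm; repeats: one well per compound, no replicates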
Bfl-1 A1 inh – inhibitors of the anti-apoptotic protein A1, read as caspase activation. MEF A1-2A-BIM cells, Caspase-Glo 3/7 luminescence, 3 h; percent of clofoctol response, vehicle zero. caspase activation, % (test concentration not listed). 330,000 compounds, 0.066% hits;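 active means over half of replicate activation scores above 10%, or exactly half above 10 with the replicate mean above 10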
cAMP nonselect – counter-screen for MC4R antagonists: nonselective cAMP signaling inhibitors; inhibition, % at 6.5 µM; parental U2OS, forskolin cAMP, LANCE TR-FRET; shares compounds with MC4R antagonist; 1,600 compounds, 26% hits;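 active means mean inhibition over triplicates above the low-control well mean plus 3 SD, set per campaign, cut at about 13% in these data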;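 further: signal is single emission at 671 nm which falls as cellular cAMP rises; 0% = forskolin-stimulated wells and 100% = buffer without forskolin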
MC4R cAMP antag – human MC4R cAMP antagonism confirmation; MC4R-expressing cells, MTII-stimulated cAMP, TR-FRET; 1,600 compounds, 27% hits; AID 602195; shares compounds with MC4R antagonist; inhibition, % at 6.5 µM; in the data active means inhibition above about 29%;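 further: 0% = agonist stimulated wells alone and 100% = agonist stimulated wells plus saturating reference antagonist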
* marks the source's active call; other numbers are inactive results.

`Cc1ccc(NC(=O)c2cc(N3C(=O)C=CC3=O)ccc2Cl)cc1C` gave MC4R barr agon -2, NLRP3 yeast inh 5, Tb MetRS inh 1, NALP1 inh 15, MC4R antagonist 57*, Bfl-1 A1 inh 0, cAMP nonselect 8 and MC4R cAMP antag 12.
For COc1ccc(CN2CCC[C@]3(N[C@H](c4ccccc4)[C@@H]4C(=O)N(Cc5ccccc5)C(=O)[C@@H]43)C2=O)cc1 the results were MC4R barr agon 1, Tb MetRS inh 0, MC4R antagonist 29*, cAMP nonselect -3 and MC4R cAMP antag -3.
Screening COCCNC(=O)c1ccccc1NC(=O)Nc1ccccc1 returned MC4R barr agon 0, NLRP3 yeast inh 25, Tb MetRS inh -1, NALP1 inh 13, MC4R antagonist 31*, Bfl-1 A1 inh 0, cAMP nonselect 3 and MC4R cAMP antag 11.
For CC(=O)Nc1ccccc1NC(=O)C/C(C)=N/NC(=O)Cc1cccc2ccccc12 the results were MC4R barr agon 0, NLRP3 yeast inh 7, Tb MetRS inh 0, NALP1 inh -1, MC4R antagonist 11 and Bfl-1 A1 inh 2.
For CC(=O)c1cccc(S(=O)(=O)N2CCC(C(=O)OC3CCOC3=O)CC2)c1 (stereo not drawn) the results were MC4R barr agon -1, NLRP3 yeast inh 18, Tb MetRS inh 0, MC4R antagonist 40*, Bfl-1 A1 inh 0, cAMP nonselect 19* and MC4R cAMP antag 57*.
CC(=O)NS(=O)(=O)c1ccc(N=c2ssc3c2-c2cc(C)c(C)cc2NC3(C)C)cc1 was read as MC4R barr agon -2, NLRP3 yeast inh 4, Tb MetRS inh 2, NALP1 inh 18, MC4R antagonist 31*, Bfl-1 A1 inh 1, cAMP nonselect 3 and MC4R cAMP antag 16.
Screening Cc1nc(SCC(=O)N2CCCCCC2)c2c(=O)n(C)c(=O)n(CC(C)C)c2n1 returned MC4R barr agon 1, Tb MetRS inh 0, MC4R antagonist 33*, cAMP nonselect 3 and MC4R cAMP antag 13.
For O=c1[nH][nH]c(-c2ccccc2O)c1C(C[N+](=O)[O-])c1ccccc1 (stereo not drawn) the results were MC4R barr agon 1, NLRP3 yeast inh 31, Tb MetRS inh 0, MC4R antagonist 11 and Bfl-1 A1 inh 0.
For CNC[C@H](Cc1ccccc1)NC[C@@H](Cc1cccc2ccccc12)NCCc1ccc(C)cc1 the results were MC4R barr agon 5, NLRP3 yeast inh 23, Tb MetRS inh 0, NALP1 inh 19, MC4R antagonist 31*, Bfl-1 A1 inh 1, cAMP nonselect -4 and MC4R cAMP antag -28.
For CCN1CCN(CCCNC(=O)c2ccc(/C=C3/Oc4ccccc4N(Cc4cccc(C)c4)C3=O)cc2)CC1 the results were MC4R barr agon -4, NLRP3 yeast inh 12, Tb MetRS inh 0, NALP1 inh 23, MC4R antagonist 1 and Bfl-1 A1 inh 0.
Screening CCCCOc1ccc(C(=O)NCC(=O)N2CCN(C(=O)c3ccco3)CC2)cc1 returned MC4R barr agon 0, NLRP3 yeast inh 6, Tb MetRS inh -1, MC4R antagonist 7 and Bfl-1 A1 inh 1.
For Cc1ccc(C)c(S(=O)(=O)Nc2ccc(O)cc2)c1 the results were MC4R barr agon -1, NLRP3 yeast inh -3, Tb MetRS inh 0, NALP1 inh 6, MC4R antagonist 1 and Bfl-1 A1 inh 1.
For O=C1C=CC(=O)N1Cc1ccncc1 the results were MC4R barr agon -1, Tb MetRS inh 0 and MC4R antagonist 9.
For Cc1cc2cc(C)c(NCCNC(=O)c3ccccc3)nc2cc1C the results were MC4R barr agon -1, NLRP3 yeast inh -7, Tb MetRS inh 0, NALP1 inh -20, MC4R antagonist 2 and Bfl-1 A1 inh 1.

Assay outcomes as filed in PubChem BioAssay.
